Measurements as given in PMC4971946 (Pharmacognosy Magazine, 2016).

Biological target: rat intestinal sucrase (Rattus norvegicus, UniProt P23739)
Assay: Assay of sucrase inhibitory activity
Assay type: biochemical
Procedure, shortened: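 Rat intestinal sucrase-isomaltase prepared by Dahlqvist's method. Enzyme preincubated 10 min at 37°C with test sample (25–200 µg/ml, maleate buffer pH 6.0); reaction started with 60 mM sucrose solution, stopped after 30 min with 3,5-dinitrosalicylic acid reagent, boiled 5 min, A540 read. % inhibition relative to untreated-enzyme control lacking sample; three experiments.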

Chain of rat intestinal sucrase (P23739 whole entry): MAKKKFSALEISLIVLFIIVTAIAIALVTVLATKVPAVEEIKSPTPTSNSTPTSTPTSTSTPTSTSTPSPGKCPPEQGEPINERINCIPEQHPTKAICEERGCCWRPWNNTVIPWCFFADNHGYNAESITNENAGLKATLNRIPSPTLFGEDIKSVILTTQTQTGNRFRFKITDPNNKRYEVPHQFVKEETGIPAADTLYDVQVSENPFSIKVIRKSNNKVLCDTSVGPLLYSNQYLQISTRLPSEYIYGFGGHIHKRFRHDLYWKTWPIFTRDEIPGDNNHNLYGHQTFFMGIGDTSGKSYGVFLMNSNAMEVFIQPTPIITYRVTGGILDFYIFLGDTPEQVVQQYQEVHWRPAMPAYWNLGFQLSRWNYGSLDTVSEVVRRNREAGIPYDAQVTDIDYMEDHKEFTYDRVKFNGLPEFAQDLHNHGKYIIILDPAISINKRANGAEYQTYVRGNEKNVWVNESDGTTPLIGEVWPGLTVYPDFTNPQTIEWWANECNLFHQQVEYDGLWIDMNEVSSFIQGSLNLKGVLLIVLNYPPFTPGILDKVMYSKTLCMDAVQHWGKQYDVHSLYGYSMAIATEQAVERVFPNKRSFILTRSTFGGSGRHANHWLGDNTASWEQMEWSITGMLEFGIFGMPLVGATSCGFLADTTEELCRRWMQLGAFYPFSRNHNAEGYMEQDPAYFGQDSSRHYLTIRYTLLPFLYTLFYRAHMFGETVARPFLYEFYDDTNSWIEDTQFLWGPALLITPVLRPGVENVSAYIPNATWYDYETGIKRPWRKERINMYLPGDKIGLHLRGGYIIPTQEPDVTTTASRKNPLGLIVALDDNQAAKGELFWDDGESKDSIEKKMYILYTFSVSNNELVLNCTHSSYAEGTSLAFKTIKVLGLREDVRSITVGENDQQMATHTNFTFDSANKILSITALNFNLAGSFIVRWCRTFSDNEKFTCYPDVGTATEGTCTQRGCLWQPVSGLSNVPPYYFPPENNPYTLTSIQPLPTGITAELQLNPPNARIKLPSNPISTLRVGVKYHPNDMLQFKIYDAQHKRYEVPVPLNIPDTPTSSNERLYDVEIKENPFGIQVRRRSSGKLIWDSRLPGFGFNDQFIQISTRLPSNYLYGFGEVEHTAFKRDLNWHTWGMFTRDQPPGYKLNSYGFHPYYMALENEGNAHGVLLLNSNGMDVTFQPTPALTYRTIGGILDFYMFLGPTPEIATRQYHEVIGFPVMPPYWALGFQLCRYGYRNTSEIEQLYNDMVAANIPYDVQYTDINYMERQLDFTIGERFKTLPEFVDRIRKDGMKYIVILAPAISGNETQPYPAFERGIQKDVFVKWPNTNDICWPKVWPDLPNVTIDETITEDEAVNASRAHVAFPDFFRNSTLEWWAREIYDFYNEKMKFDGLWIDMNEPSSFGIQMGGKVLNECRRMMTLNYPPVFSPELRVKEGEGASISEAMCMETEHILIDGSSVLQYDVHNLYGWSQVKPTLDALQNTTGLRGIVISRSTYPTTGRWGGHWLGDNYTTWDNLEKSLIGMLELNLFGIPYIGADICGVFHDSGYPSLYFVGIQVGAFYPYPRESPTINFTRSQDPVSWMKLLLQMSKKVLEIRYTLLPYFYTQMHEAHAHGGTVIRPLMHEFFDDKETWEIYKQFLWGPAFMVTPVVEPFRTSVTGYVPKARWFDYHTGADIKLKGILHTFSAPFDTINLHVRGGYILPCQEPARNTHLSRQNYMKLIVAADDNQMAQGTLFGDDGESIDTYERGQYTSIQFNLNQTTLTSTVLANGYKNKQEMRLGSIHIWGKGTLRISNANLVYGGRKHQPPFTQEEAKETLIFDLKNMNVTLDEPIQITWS

IC50 [µM] | sucrase inhibitory activity IC50 (rat intestinal sucrase, in vitro) [µg/mL] | SMILES
194 | – | O=c1c(O[C@@H]2O[C@H](CO)[C@@H](O)[C@H](O)[C@H]2O)c(-c2ccc(O)c(O)c2)oc2cc(O)cc(O)c12 [Compound 5, quercetin-3-O-glucoside]
– | 195.62 | O=C1O[C@H]2[C@H](O)[C@@H](CO)OC(O)[C@@H]2OC(=O)c2cc(O)c(O)c(O)c2-c2c1cc(O)c(O)c2O (stereo partly drawn) [Compound 2, 2,3-hexahydroxydiphenoyl-(α/β)-D-^4C1-glucopyranose]
148 | – | O=C1OC[C@H]2OC(=O)c3cc(O)c(O)c(O)c3-c3c(O)c(O)c(O)c4c3C(=O)O[C@H]([C@H]3OC(=O)c5c-4c(O)c(O)c(O)c5[C@H]3O)[C@@H]2OC(=O)c2cc(O)c(O)c(O)c2-c2c1cc(O)c(O)c2O [Compound 4, castalagin]
217 | – | O=c1c(O[C@@H]2O[C@@H](CO)[C@H](O)[C@H]2O)c(-c2ccc(O)c(O)c2)oc2cc(O)cc(O)c12 [Compound 3, avicularin]
